HTRA1 inhibitor – HTRA1 (human) protease inhibition; Q92743; recombinant HTRA1, FP-rhodamine activity-based probe, fluorescence polarization; inhibition, % at 5.96 µM; 340,000 compounds, 0.5% hits; in the data active = inhibition above about 36%;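 also: 0% = enzyme with DMSO and 100% = wells lacking enzyme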
rCAG binder – molecules binding r(CAG) RNA repeats | r(CAG) RNA repeat, TO-PRO-1 dye displacement fluorescence | inhibition, % at 3 µM | 370,000 compounds, 1.3% hits | AID 651821;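 active = inhibition above the plate cutoff, the mean of all test compounds on that plate plus 3 SD, cut at about 35% in these data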;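 also: 0% = DMSO alone and 100% = 100 µM mitoxantrone as full dye displacement; higher means more dye released from RNA so lower well fluorescence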
PRMT1 inh – inhibitors of human PRMT1; Q99873; recombinant PRMT1, activity-based probe fluorescence polarization; inhibition, % at 2.79 µM; 370,000 compounds, 1.3% hits; AID 652257;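 active = inhibition above about 21% made by adding two undisclosed values, limit read from the data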
ABHD4 inh – inhibits mouse alpha/beta hydrolase domain 4; Q8VD66; purified mABHD4, FP-Rh probe fluorescence polarization; inhibition, % at 8.92 µM; 370,000 compounds, 0.54% hits; AID 720543;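 active = inhibition exceeding the mean over every tested compound plus 3 SD, cut at about 30% in these data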;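 also: 0% = plate median of compound wells and 100% = S159A mutant with DMSO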
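System: mouse ABHD4 enzyme, wild type / Medium: HEPES pH 7.0, NaCl, Pluronic buffer / Reagent: FP-Rh activity-based fluorescent probe / Control set: S159A mutant high control, sample median low control / Detection: fluorescence polarization with parallel and perpendicular emission, 525/598 nm / Schedule: 45 min + 60 min at 25 °C / Compound dosing: 8.92 µM, single dose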
SIAE primary – human SIAE inhibition, primary screen; Q9HAT2; 370,000 compounds, 0.69% hits; SIAE FP-Rh probe binding, fluorescence polarization; inhibition, % at 9.66 µM;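 active = inhibition above a cutoff: mean of compounds within the control limits plus 3 SD of those, cut at about 17% in these data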;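 also: 0% = plate median of compound wells and 100% = probe without SIAE protein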
Target sequence (Q9HAT2 whole entry, looked up): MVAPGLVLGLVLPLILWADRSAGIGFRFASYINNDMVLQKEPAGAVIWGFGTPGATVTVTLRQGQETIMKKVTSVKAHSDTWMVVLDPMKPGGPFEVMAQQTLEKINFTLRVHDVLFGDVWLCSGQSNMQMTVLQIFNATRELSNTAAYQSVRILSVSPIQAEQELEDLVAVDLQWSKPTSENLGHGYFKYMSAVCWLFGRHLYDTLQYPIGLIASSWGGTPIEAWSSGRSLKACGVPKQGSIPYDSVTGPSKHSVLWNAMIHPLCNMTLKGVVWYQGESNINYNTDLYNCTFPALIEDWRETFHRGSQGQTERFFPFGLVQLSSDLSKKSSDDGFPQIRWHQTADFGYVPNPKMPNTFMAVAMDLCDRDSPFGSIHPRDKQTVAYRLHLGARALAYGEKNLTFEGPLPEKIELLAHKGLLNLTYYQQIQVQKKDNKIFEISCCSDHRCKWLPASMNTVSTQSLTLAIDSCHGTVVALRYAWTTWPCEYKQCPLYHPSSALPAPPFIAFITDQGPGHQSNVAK
rCAG binder conf – r(CAG) RNA repeat binding, confirmation; inhibition, % at 3 µM; AID 652065; TO-PRO-1 dye displacement fluorescence; 4,300 compounds, 70% hits; shares compounds with rCAG binder;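 active = inhibition above a per-plate cutoff, the mean inhibition of sample wells plus 3 SD, cut at about 35% in these data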;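 also: loss of TO-PRO-1 fluorescence as compound displaces dye from 1x1 AA loop RNA; 0% = DMSO only wells and 100% = 100 µM mitoxantrone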
DNA CAG counter – counter-screen for rCAG RNA binders: DNA CAG dye complex inhibitors | d(CAG) DNA oligo TO-PRO-1 dye displacement, fluorescence | inhibition, % at 3 µM | shares compounds with rCAG binder | 4,300 compounds, 94% hits;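 active = inhibition above its plate's cutoff, the mean test-well inhibition plus 3 SD, cut at about 4.8% in these data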;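 also: 0% = DNA dye mix with DMSO and 100% = 100 µM mitoxantrone; hits displace the dye from DNA and so lower well fluorescence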
* = called active by the depositor; . = no result shown. This is a sample that favours compounds with a hit; in the whole collection about 3.3% have one here.

SMILES | HTRA1 inhibitor | rCAG binder | PRMT1 inh | ABHD4 inh | SIAE primary | rCAG binder conf | DNA CAG counter
O=C(Nc1ccc(N2CCOCC2)cc1)c1cc(-c2ccncc2)nc2ccccc12 | 2 | 6 | 1 | 7 | 0 | . | .
Cc1nn(-c2ccccc2)c(C)c1/C=N\NC(=O)CSc1nc2ccccc2n1Cc1ccc(Cl)cc1 | . | 9 | -3 | -17 | -19 | . | .
CCN(C(=O)COC(=O)c1ccc(Cl)c(S(=O)(=O)N2CCCCC2)c1)C1CCS(=O)(=O)C1 (stereo unspecified) | 1 | -1 | -7 | -5 | 0 | . | .
CCCC[C@@H]1C=C(C(=O)O)[C@H](c2ccc(C#N)cc2)N1S(=O)(=O)c1ccc(C)cc1 | -3 | 53* | -3 | 1 | -3 | 33 | 7.9*
O=C(Nc1cc(S(=O)(=O)N2CCCCC2)ccc1O)c1ccccc1NS(=O)(=O)c1ccc(F)c(F)c1 | -39 | 85* | 2 | -4 | -13 | 88* | 64*
Cc1ccc(-n2c(Cc3cccs3)nnc2SCc2ccc(Br)cc2)cc1 | . | 2 | -1 | -9 | -1 | . | .
NCc1csc(NC(=O)Nc2cccc(Cl)c2)n1 | . | 35* | -4 | 6 | 0 | 10 | 8.4*
Cc1cccc(NC(=O)CN2C(=O)S/C(=C\c3cccn3-c3cccc(C(=O)O)c3)C2=O)c1 | -70 | 84* | 6 | -15 | -22 | 81* | 49*
CCc1ccc(-c2n[nH]nc2C2=CC(=O)C[C@H](c3ccc(F)cc3)C2)cc1 | -40 | 37* | -2 | 0 | 3 | 42* | 11*
COc1cc(/C=C/C(=O)O)ccc1OS(=O)(=O)c1c(C)cc(C)cc1C | -14 | 36* | 1 | -12 | -4 | 28 | 9.4*
Cc1cccc(NC(=O)Nc2nc3ncccn3c2-c2ccccc2)c1 | . | 0 | -1 | 3 | -2 | . | .
CCOC(=O)Cc1csc(NC(=O)Nc2ccc(Cl)cc2)n1 | -22 | 40* | -4 | -15 | -4 | 43* | 17*
Nc1nonc1-n1nnc(C(=O)N/N=C/c2ccccc2Cl)c1CN1CCOCC1 | 6 | 0 | 0 | -9 | -7 | . | .
N#CCc1nc(C(c2ccccc2)c2ccccc2)no1 | -21 | 40* | 3 | -19 | -8 | 17 | 8.0*
CCn1c(C)c(/C=N/Nc2nc3ccccc3s2)c2ccccc21 | 32 | 47* | 12 | 4 | 7 | 32 | 15*
COc1cccc(/C=C/C(=O)OCC(=O)NCCNC(=O)COC(=O)/C=C/c2cccc(OC)c2)c1 | 3 | 4 | 2 | 5 | -4 | . | .
CC1=C(C(=O)N2CCCCCC2)CC(CC(=O)NCCN2CCOCC2)C(=O)N1Cc1ccccc1 (stereo unspecified) | . | -1 | -4 | 1 | 1 | . | .
CCCCCCCCOC(=O)c1cc([N+](=O)[O-])c(Sc2ncnc3nc[nH]c23)c([N+](=O)[O-])c1 | -3 | 38* | 0 | -7 | 6 | 40* | 19*
O=C(Cc1csc(NC(=O)Nc2ccc(Cl)cc2)n1)NC1CCCC1 | -28 | 40* | -2 | -14 | 0 | 16 | 15*
Cc1ccccc1-c1ccc(/C=C2/SC(N3CCOCC3)=NC2=O)o1 | -5 | 4 | 5 | 2 | -5 | . | .
O=C(O)COc1ccc(/C=C/c2ccc3cccc([N+](=O)[O-])c3n2)cc1 | -5 | 37* | 10 | -17 | -20 | 27 | 8.4*
COC(=O)c1ccc(N2CCCCC2)c(NS(=O)(=O)c2ccc(C)cc2)c1 | -29 | 2 | -1 | -11 | 1 | . | .
C#CCNC(=O)C[C@H]1C[C@@]2(C(=O)OC)C(=C[C@H](COCc3ccccc3)O[C@@H]2C)N(Cc2ccco2)C1=O | . | 3 | -2 | -1 | 4 | . | .

Bioassay records: PubChem BioAssay, The Scripps Research Institute Molecular Screening Center
